{"source": "ChEMBL document CHEMBL3045604", "about": "“Phytotoxicity of sarmentine isolated from long pepper (Piper longum) fruit” (J Agric Food Chem, 2010)", "key": {"[1]": {"system": "Echinochloa crus-galli", "experiment": "(§1) Phytotoxicity against Echinochloa crus-galli (barnyard grass) assessed as mortality measured after 3 days at 5 mg/ml by foliar spraying", "assay_type": "functional", "details": "for mortality at 5000 µg/mL: 72 h", "method_in_brief": "(§2)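 Whole plants sprayed on the foliage with freshly prepared test solution at 5 mg/mL. Spray volume was matched to foliar surface area, roughly 1 to 3 mL per pot. One or two pots were treated per species, depending on foliar area and plant availability.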"}, "[2]": {"system": "Oryza sativa", "experiment": "Herbicidal activity against Oryza sativa (rice) (M-104) Oryza sativa L assessed as mortality measured after 3 days at 5 mg/ml by foliar spraying", "assay_type": "organism-based", "details": "in vivo, other, 72 h", "method_in_brief": "as §2"}, "[3]": {"system": "Rumex crispus", "experiment": "Phytotoxicity against curly dock Rumex crispus assessed as mortality measured after 3 days at 5 mg/ml by foliar spraying", "assay_type": "functional", "details": "72 h", "method_in_brief": "as §2"}, "[4]": {"system": "Solanum nigrum", "experiment": "Phytotoxicity against Solanum nigrum (black nightshade) assessed as mortality measured after 3 days at 5 mg/ml by foliar spraying", "assay_type": "functional", "details": "72 h", "method_in_brief": "as §2"}, "[5]": {"system": "Mutarda arvensis", "experiment": "Phytotoxicity against wild mustard Sinapis arvensis assessed as mortality measured after 3 days at 5 mg/ml by foliar spraying", "assay_type": "functional", "details": "72 h", "method_in_brief": "as §2"}, "[6]": {"system": "Poa annua", "experiment": "Phytotoxicity against annual bluegrass Poa annua assessed as mortality measured after 3 days at 5 mg/ml by foliar spraying", "assay_type": "functional", "details": "72 h", "method_in_brief": "as §2"}, "[7]": {"system": "Chenopodium album", "experiment": "Phytotoxicity against Chenopodium album assessed as mortality measured after 3 days at 5 mg/ml by foliar spraying", "assay_type": "functional", "details": "72 h", "method_in_brief": "as §2"}, "[8]": {"system": "Taraxacum officinale", "experiment": "Phytotoxicity against dandelion Taraxacum officinale (dandelion) assessed as mortality measured after 3 days at 5 mg/ml by foliar spraying", "assay_type": "functional", "details": "72 h", "method_in_brief": "as §2"}, "[9]": {"system": "Leptochloa", "experiment": "Phytotoxicity against Leptochloa fascicularis (sprangletop) assessed as mortality measured after 3 days at 5 mg/ml by foliar spraying", "assay_type": "functional", "details": "72 h", "method_in_brief": "as §2"}, "[10]": {"system": "Cyperus difformis", "experiment": "Phytotoxicity against sedge Cyperus difformis assessed as mortality measured after 3 days at 5 mg/ml by foliar spraying", "assay_type": "functional", "details": "72 h", "method_in_brief": "as §2"}, "[11]": {"system": "Erigeron canadensis", "experiment": "Phytotoxicity against Conyza canadensis (horseweed)assessed as mortality measured after 3 days at 5 mg/ml by foliar spraying", "assay_type": "functional", "details": "72 h", "method_in_brief": "as §2"}, "[12]": {"system": "Digitaria sanguinalis", "experiment": "Phytotoxicity against Digitaria sanguinalis (hairy crabgrass) assessed as mortality measured after 3 days at 5 mg/ml by foliar spraying", "assay_type": "functional", "details": "72 h", "method_in_brief": "as §2"}, "[13]": {"system": "Convolvulus arvensis", "experiment": "Phytotoxicity against Convolvulus arvensis assessed as mortality measured after 3 days at 5 mg/ml by foliar spraying", "assay_type": "functional", "details": "72 h", "method_in_brief": "as §2"}, "[14]": {"system": "Echinochloa crus-galli", "experiment": "as §1", "assay_type": "functional", "details": "72 h", "method_in_brief": "as §2"}, "[15]": {"system": "Amaranthus retroflexus", "experiment": "Phytotoxicity against Amaranthus retroflexus assessed as mortality measured after 3 days at 5 mg/ml by foliar spraying", "assay_type": "functional", "details": "72 h", "method_in_brief": "as §2"}}, "note": "Activity calls are given as the source filed them. The rule behind the calls is not given here."}
{"smiles": "O=C(/C=C/c1ccccc1)N1CCCCC1", "values": [{"measurement": "mortality at 5000 µg/mL", "setting": "[1]", "result": 40, "unit": "%"}]}
{"smiles": "CCCCC/C=C\\C=C\\C(=O)OCC", "values": [{"measurement": "mortality at 5000 µg/mL", "setting": "[1]", "result": "< 20", "unit": "%"}]}
{"smiles": "CCCCCCC/C=C/C(=O)NC1CCCC1", "values": [{"measurement": "mortality at 5000 µg/mL", "setting": "[1]", "result": "< 20", "unit": "%"}]}
{"smiles": "CCCCC/C=C\\C=C\\C(=O)NC1CCCC1", "values": [{"measurement": "mortality at 5000 µg/mL", "setting": "[1]", "result": "< 20", "unit": "%"}]}
{"smiles": "O=C(/C=C/c1ccccc1)NC1CCCC1", "values": [{"measurement": "mortality at 5000 µg/mL", "setting": "[1]", "result": "< 20", "unit": "%"}]}
{"smiles": "CCCCCCC/C=C/C(=O)N1CCCC1", "values": [{"measurement": "mortality at 5000 µg/mL", "setting": "[1]", "result": 80, "unit": "%"}]}
{"smiles": "O=C(/C=C/c1ccccc1)N1CCCC1", "values": [{"measurement": "mortality at 5000 µg/mL", "setting": "[1]", "result": 80, "unit": "%"}]}
{"smiles": "CCCCCCC/C=C/C(=O)N1CCCCC1", "values": [{"measurement": "mortality at 5000 µg/mL", "setting": "[1]", "result": 80, "unit": "%"}]}
{"smiles": "CCCCCCC/C=C/C(=O)N1CCCCCC1", "values": [{"measurement": "mortality at 5000 µg/mL", "setting": "[1]", "result": 80, "unit": "%"}]}
{"smiles": "O=C(/C=C/c1ccccc1)N1CCCCCC1", "values": [{"measurement": "mortality at 5000 µg/mL", "setting": "[1]", "result": "< 20", "unit": "%"}]}
{"smiles": "C1CCCNCC1", "values": [{"measurement": "mortality", "setting": "[1]", "result": "inactive"}]}
{"smiles": "C1CCNC1", "values": [{"measurement": "mortality", "setting": "[1]", "result": "inactive"}]}
{"smiles": "C1CCNCC1", "values": [{"measurement": "mortality", "setting": "[1]", "result": "inactive"}]}
{"smiles": "NC1CCCC1", "values": [{"measurement": "mortality", "setting": "[1]", "result": "inactive"}]}
{"smiles": "CCCCCCC/C=C/C(=O)O", "note": "[2E-DECENOIC ACID]", "values": [{"measurement": "mortality at 5000 µg/mL", "setting": "[1]", "result": 80, "unit": "%"}]}
{"smiles": "CCCCC/C=C\\C=C\\C(=O)N1CCCCCC1", "note": "[(2E,4Z-DECADIENOYL)HEXAMETHLENEIMINE]", "values": [{"measurement": "mortality at 5000 µg/mL", "setting": "[1]", "result": 80, "unit": "%"}]}
{"smiles": "CCCCC/C=C\\C=C\\C(=O)N1CCCCC1", "note": "[(2E,4Z-DECADIENOYL)PIPERIDINE]", "values": [{"measurement": "mortality at 5000 µg/mL", "setting": "[1]", "result": 80, "unit": "%"}]}
{"smiles": "CCCCC/C=C\\C=C\\C(=O)N1CCCC1", "note": "[(2E,4Z-DECADIENOYL)PYRROLIDINE]", "values": [{"measurement": "mortality at 5000 µg/mL", "setting": "[1]", "result": 80, "unit": "%"}]}
{"smiles": "O=C(O)/C=C/c1ccccc1", "note": "[CINNAMIC ACID]", "values": [{"measurement": "mortality at 5000 µg/mL", "setting": "[1]", "result": 60, "unit": "%"}]}
{"smiles": "CCCCCCCCCC(=O)O", "note": "[DECANOIC ACID]", "values": [{"measurement": "mortality at 5000 µg/mL", "setting": "[1]", "result": 80, "unit": "%"}]}
{"smiles": "CCCCCCCCCC(=O)N1CCCCCC1", "note": "[N-(DECANOYL)HEXAMETHYLENEIMINE]", "values": [{"measurement": "mortality at 5000 µg/mL", "setting": "[1]", "result": 80, "unit": "%"}]}
{"smiles": "CCCCCCCCCC(=O)N1CCCCC1", "note": "[N-(DECANOYL)PIPERIDINE]", "values": [{"measurement": "mortality at 5000 µg/mL", "setting": "[1]", "result": 80, "unit": "%"}]}
{"smiles": "CCCCCCCCCC(=O)N1CCCC1", "note": "[N-(DECANOYL)PYRROLIDINE]", "values": [{"measurement": "mortality at 5000 µg/mL", "setting": "[1]", "result": 80, "unit": "%"}]}
{"smiles": "CCCCCCCCCC(=O)NC1CCCC1", "note": "[N-CYCLOPENTYLDECANAMIDE]", "values": [{"measurement": "mortality at 5000 µg/mL", "setting": "[1]", "result": "< 20", "unit": "%"}]}
{"smiles": "CCCCC/C=C/C=C/C(=O)N1CCCC1", "note": "[SARMENTINE]", "values": [{"measurement": "mortality at 5000 µg/mL", "setting": "[1]", "result": 80, "unit": "%"}, {"measurement": "mortality", "setting": "[2]", "result": "Not Active"}, {"measurement": "mortality at 5000 µg/mL", "setting": "[3]", "result": 80, "unit": "%"}, {"measurement": "mortality at 5000 µg/mL", "setting": "[4]", "result": 80, "unit": "%"}, {"measurement": "mortality at 5000 µg/mL", "setting": "[5]", "result": 80, "unit": "%"}, {"measurement": "mortality at 5000 µg/mL", "setting": "[6]", "result": 80, "unit": "%"}, {"measurement": "mortality at 5000 µg/mL", "setting": "[7]", "result": 80, "unit": "%"}, {"measurement": "mortality at 5000 µg/mL", "setting": "[8]", "result": 80, "unit": "%"}, {"measurement": "mortality at 5000 µg/mL", "setting": "[9]", "result": 80, "unit": "%"}, {"measurement": "mortality at 5000 µg/mL", "setting": "[10]", "result": 20, "unit": "%"}, {"measurement": "mortality at 5000 µg/mL", "setting": "[11]", "result": "< 20", "unit": "%"}, {"measurement": "mortality at 5000 µg/mL", "setting": "[12]", "result": 80, "unit": "%"}, {"measurement": "mortality at 5000 µg/mL", "setting": "[13]", "result": 80, "unit": "%"}, {"measurement": "mortality at 5000 µg/mL", "setting": "[14]", "result": 80, "unit": "%"}, {"measurement": "mortality at 5000 µg/mL", "setting": "[15]", "result": 80, "unit": "%"}]}
